{"source": "ChEMBL document CHEMBL1671650", "about": "“In vitro activity and preclinical profile of TMC435350, a potent hepatitis C virus protease inhibitor” (Antimicrob Agents Chemother, 2009)", "key": {"[1]": {"experiment": "Inhibition of HCV 1a H77 NS3/4A protease using RetS1 as a substrate by fluorescence resonance energy transfer cleavage assay"}, "Hepatitis C virus [2]": {"system": "Hepatitis C virus", "experiment": "Antiviral activity against Hepatitis C virus 1b infected in human HuH7 cells assessed as viral RNA level after 72 hrs by luciferase reporter gene assay", "type": "functional, organism-based, Hepacivirus hominis", "conditions": "genotype 1b, Huh-7, 72 h", "method_in_brief": "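Huh7-Luc cells carrying a genotype 1b con1 subgenomic replicon (clone ET, firefly luciferase, adaptive mutations E1202G/T1280I/K1846T). 2,500 cells/well, serial dilutions, 0.5% DMSO final, no G418. Luciferase signal read after 72 h; EC50 taken from the dose-response curve relative to medium control.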"}, "Cathepsin S": {"biological_target": "Cathepsin S (Homo sapiens, UniProt P25774)", "sequence (P25774 whole entry, the tested form may be a part)": "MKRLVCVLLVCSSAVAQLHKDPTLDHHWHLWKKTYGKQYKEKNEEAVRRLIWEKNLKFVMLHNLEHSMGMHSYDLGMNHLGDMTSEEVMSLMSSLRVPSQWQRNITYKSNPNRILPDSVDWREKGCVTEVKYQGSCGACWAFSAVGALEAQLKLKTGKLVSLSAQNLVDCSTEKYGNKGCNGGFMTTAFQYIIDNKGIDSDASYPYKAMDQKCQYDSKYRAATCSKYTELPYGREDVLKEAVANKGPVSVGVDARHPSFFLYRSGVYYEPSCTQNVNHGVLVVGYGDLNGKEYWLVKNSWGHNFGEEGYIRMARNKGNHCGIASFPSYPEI", "experiment": "Inhibition of human cathepsin S in human JY cells assessed as p10 accumulation by fluorescence-based assay", "type": "cell-based", "method_in_brief": "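Cellular cathepsin S assay in the human JY B-cell line, read as invariant chain degradation (p10 fragment accumulation). Top concentration 10 μM.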"}, "Hepatitis C virus [3]": {"system": "Hepatitis C virus", "experiment": "Antiviral activity against HCV 1a H77 infected in human HuH7 cells assessed as viral RNA level after 72 hrs by quantitative reverse transcriptase PCR", "type": "functional, organism-based, Hepacivirus hominis", "conditions": "genotype 1a H77, Huh-7, 72 h", "method_in_brief": "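Replicon cells (Huh7-Luc at 3,000/well; con1b S2204I or 1a H77 P1496L/S2204I at 6,000/well) exposed to a dilution range for 72 h in 0.5% DMSO without G418. Lysates reverse transcribed 30 min at 42°C with an HCV 5′UTR primer and an RPL13A control. Inhibition from threshold-cycle difference versus mock; EC50 taken from the dose-response curve.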"}, "[4]": {"experiment": "Cytotoxicity against human MT4 cells after 3 to 4 days by resazurin proliferation assay", "type": "cell-based", "method_in_brief": "(§1)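 Human cell lines in DMEM with 10% heat-inactivated FBS and 2 mM L-glutamine (replicon cells plus 0.75 mg/ml G418 in maintenance). Exposed to compound for 3 to 4 days; resazurin fluorescence read-out. CC50 from inhibition curves.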"}, "[5]": {"experiment": "Ratio of AUC (0 to 31 hrs) in Sprague-Dawley rat thymus to AUC (0 to 31 hrs) in Sprague-Dawley rat plasma at 40 mg/kg, po administered as single dose", "type": "ADME, organism-based", "set-up": "dose 40 mg/kg, route oral", "method_in_brief": "(§2)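 Male specific-pathogen-free Sprague-Dawley rats (200–300 g), three per group, single gastric intubation at 2 ml/kg of a vitamin E TPGS–PEG 400 solution; food and water ad libitum. Plasma sampled 30 min to 31 h; tissues dissected from oral groups. LC-MS/MS (LLOQ 1 ng/ml plasma, 5 ng/g tissue); noncompartmental analysis; ratios from mean of three rats.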"}, "Hepatitis C virus [6]": {"system": "Hepatitis C virus", "experiment": "microbe, parasite or virus in culture"}, "Hepatitis B virus": {"system": "Hepatitis B virus", "experiment": "Antiviral activity against Hepatitis B virus infected in human HepG2.2.15 cells at 10 to 100 uM by quantitative PCR", "type": "functional, organism-based", "conditions": "HepG2 2.2.15", "method_in_brief": "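HBV replication in HepG2.2.15 cells, measured by quantitative PCR. Highest concentration tested 10 to 100 μM.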"}, "[7]": {"experiment": "Half life (8 to 24 hrs) in Sprague-Dawley rat plasma at 4 mg/kg, iv", "type": "ADME, organism-based", "set-up": "dose 4 mg/kg, route intravenous", "method_in_brief": "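Male SPF Sprague-Dawley rats (200–300 g), n=3. Single slow i.v. tail-vein bolus at 4 mg/kg (2 ml/kg) in 20% hydroxypropyl-β-cyclodextrin, pH 8.0. Plasma sampled 7 min to 31 h, measured by LC-MS/MS (LLOQ 1 ng/ml). Noncompartmental analysis.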"}, "Hepatitis C virus [8]": {"system": "Hepatitis C virus", "experiment": "microbe, parasite or virus in culture", "remark": "listed apart in the source"}, "[9]": {"experiment": "Ratio of AUC (0 to 31 hrs) in Sprague-Dawley rat kidney to AUC (0 to 31 hrs) in Sprague-Dawley rat plasma at 40 mg/kg, po administered as single dose", "type": "ADME, organism-based", "set-up": "dose 40 mg/kg, route oral", "method_in_brief": "as §2"}, "[10]": {"experiment": "Cytotoxicity against human MRC5 cells after 3 to 4 days by resazurin proliferation assay", "type": "cell-based", "method_in_brief": "as §1"}, "Hepatitis C virus [11]": {"system": "Hepatitis C virus", "experiment": "Antiviral activity against Hepatitis C virus in presence of 1 mg/ml alpha-1 acid glycoprotein and 40 mg/ml human serum albumin"}, "Hepatitis C virus [12]": {"system": "Hepatitis C virus", "experiment": "Antiviral activity against Hepatitis C virus in presence of 40% human serum"}, "[13]": {"experiment": "Absolute bioavailability in Sprague-Dawley rat at 40 mg/kg, po", "type": "ADME, organism-based", "conditions": "in vivo", "method_in_brief": "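Male SPF Sprague-Dawley rats (200–300 g, n = 3/group). Oral gavage at 40 mg/kg in vitamin E TPGS–PEG 400 solution (2 ml/kg); i.v. reference was a 4 mg/kg tail-vein slow bolus in 20% hydroxypropyl-β-cyclodextrin, pH 8.0. Plasma sampled up to 31 h and assayed by LC-MS/MS (LLOQ 1 ng/ml). Noncompartmental analysis; Fabs = dose-normalized mean AUC0-∞ p.o./i.v.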"}, "Hepatitis C virus [14]": {"system": "Hepatitis C virus", "experiment": "Antiviral activity against HCV 1b infected in human HuH7 cells assessed as effect on cell viability upto 5 weeks", "type": "functional, organism-based", "conditions": "Hepacivirus hominis; genotype 1b; Huh-7"}, "[15]": {"experiment": "Ratio of AUC (0 to 31 hrs) in Sprague-Dawley rat large intestine to AUC (0 to 31 hrs) in Sprague-Dawley rat plasma at 40 mg/kg, po administered as single dose", "type": "ADME, organism-based", "set-up": "dose 40 mg/kg, route oral", "conditions": "read-out: Ratio AUC", "method_in_brief": "as §2"}, "[16]": {"system": "Respiratory syncytial virus", "experiment": "Antiviral activity against Respiratory syncytial virus infected in human HeLa cells at 10 to 100 uM", "type": "functional, organism-based", "method_in_brief": "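RSV (LO strain) in HeLa/M cells, tetrazolium-based colorimetric read-out. Highest concentration tested 10 to 100 μM.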"}, "[17]": {"experiment": "AUC (0 to infinity) in Sprague-Dawley rat at 4 mg/kg, iv", "type": "ADME, organism-based", "set-up": "time infinity, dose 4 mg/kg, route intravenous", "conditions": "plasma", "method_in_brief": "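Male specific-pathogen-free Sprague-Dawley rats (200-300 g), n = 3; single slow tail-vein bolus of 20% 2-hydroxypropyl-β-cyclodextrin formulation (pH 8.0) at 2 ml/kg. Plasma sampled from orbital plexus at 7 min, 20 min, 1, 3, 8, 24 and 31 h; LC-MS/MS (LLOQ 1 ng/ml); noncompartmental analysis of individual plasma profiles.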"}, "[18]": {"experiment": "AUC (0 to infinity) in Sprague-Dawley rat at 40 mg/kg, po", "type": "ADME, organism-based", "set-up": "dose 40 mg/kg, route oral", "conditions": "plasma, read-out: AUBC", "method_in_brief": "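Male specific-pathogen-free Sprague-Dawley rats (200-300 g), three per group; single gastric intubation of vitamin E TPGS-polyethylene glycol 400 solution at 2 ml/kg. Plasma taken from orbital plexus at 0.5, 1, 2, 4, 8, 24 and 31 h; LC-MS/MS (LLOQ 1 ng/ml); noncompartmental analysis; rats fed and watered ad libitum.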"}, "HepG2": {"system": "HepG2", "experiment": "Cytotoxicity against human HepG2 cells upto 42 uM after 3 to 4 days by resazurin proliferation assay", "type": "cell-based", "method_in_brief": "as §1"}, "[19]": {"experiment": "Cytotoxicity against staphylococcal enterotoxin B-stimulated human PBMC cells", "type": "cell-based"}, "Hepatitis C virus [20]": {"system": "Hepatitis C virus", "experiment": "microbe, parasite or virus in culture", "remark": "listed apart in the source"}, "Hepatitis C virus [21]": {"system": "Hepatitis C virus", "experiment": "Antiviral activity against Hepatitis C virus in presence of 1 mg/ml alpha-1 acid glycoprotein"}, "PBMC": {"system": "PBMC", "experiment": "Cytostatic activity against human PBMC cells assessed as incorporation of [3H]thymidine", "type": "ADME, cell-based", "conditions": "read-out: CS50 (the source's name)"}, "Hepatitis C virus [22]": {"system": "Hepatitis C virus", "experiment": "Antiviral activity against HCV 1b infected in human HuH7 cells assessed as log reduction in viral RNA level at 5 nM after 9 days by qRT-PCR", "type": "functional, organism-based", "conditions": "Hepacivirus hominis, genotype 1b, Huh-7", "method_in_brief": "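Nine-day assay: replicon cells at 500 cells/well without G418, compound alone or with IFN-α. Medium with compounds refreshed every 3 days; cells harvested on days 3, 6 and 9 at 37°C, 5% CO2. HCV RNA measured by qRT-PCR and normalized to RPL13A.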"}, "[23]": {"experiment": "Cytotoxicity against human HuH7 cells infected with Hepatitis C virus subtype 1b after 3 to 4 days by resazurin proliferation assay", "type": "cell-based, Huh-7", "method_in_brief": "as §1"}}, "note": "Activity calls are given as the source filed them."}
{"smiles": "COc1ccc2c(O[C@@H]3C[C@H]4C(=O)N[C@]5(C(=O)NS(=O)(=O)C6CC6)C[C@H]5/C=C\\CCCCN(C)C(=O)[C@@H]4C3)cc(-c3nc(C(C)C)cs3)nc2c1C", "note": "[SIMEPREVIR]", "values": [{"measurement": "Ki", "setting": "[1]", "value": 0.5, "unit": "nM"}, {"measurement": "EC50", "setting": "Hepatitis C virus [2]", "value": 8.1, "unit": "nM"}, {"measurement": "EC90", "setting": "Hepatitis C virus [2]", "value": 23.6, "unit": "nM"}, {"measurement": "IC50", "setting": "Cathepsin S", "value": 800, "unit": "nM"}, {"measurement": "EC50", "setting": "Hepatitis C virus [3]", "value": 28.4, "unit": "nM"}, {"measurement": "EC90", "setting": "Hepatitis C virus [3]", "value": 120, "unit": "nM"}, {"measurement": "CC50", "setting": "[4]", "value": 16000, "unit": "nM"}, {"measurement": "Kp", "setting": "[5]", "value": 0.5}, {"measurement": "EC50 ratio", "setting": "Hepatitis C virus [6]", "value": 1.4}, {"measurement": "Activity", "setting": "Hepatitis B virus", "value": "inactive"}, {"measurement": "half-life", "setting": "[7]", "value": 4, "unit": "h"}, {"measurement": "EC50 ratio", "setting": "Hepatitis C virus [8]", "value": 1.4}, {"measurement": "Kp", "setting": "[9]", "value": 0.5}, {"measurement": "CC50", "setting": "[10]", "value": 16000, "unit": "nM"}, {"measurement": "EC50", "setting": "Hepatitis C virus [11]", "value": 14.6, "unit": "nM"}, {"measurement": "EC50", "setting": "Hepatitis C virus [12]", "value": 11.2, "unit": "nM"}, {"measurement": "bioavailability", "setting": "[13]", "value": 44, "unit": "%"}, {"measurement": "Activity", "setting": "Hepatitis C virus [14]", "value": "inactive"}, {"measurement": "Kp", "setting": "[15]", "value": 29}, {"measurement": "Activity", "setting": "[16]", "value": "inactive"}, {"measurement": "AUC(0-inf)", "setting": "[17]", "value": 1750, "unit": "ng·h/mL"}, {"measurement": "AUC", "setting": "[18]", "value": 7750, "unit": "ng·h/mL"}, {"measurement": "Activity", "setting": "HepG2", "value": "Non-toxic"}, {"measurement": "CC50", "setting": "[19]", "value": 33000, "unit": "nM"}, {"measurement": "EC50 ratio", "setting": "Hepatitis C virus [20]", "value": 1.7}, {"measurement": "EC50", "setting": "Hepatitis C virus [21]", "value": 11.4, "unit": "nM"}, {"measurement": "GI50", "setting": "PBMC", "value": 10000, "unit": "nM"}, {"measurement": "Activity", "setting": "Hepatitis C virus [22]", "value": "Active"}, {"measurement": "CC50", "setting": "[23]", "value": 47000, "unit": "nM"}]}
